High-throughput results: PubChem, The Scripps Research Institute Molecular Screening Center
CHO-K1 Ca PAM = nonselective calcium activators in parental CHO-K1 cells, primary screen, counter-screen for M1 PAM project, cell-based, Fluo-8 calcium fluorescence, full deck, 1536-well. ATP EC20; 0% at ATP EC20, 100% at ATP max. activation, % at 3 µM. hit rate 0.02% among 360,000;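 active means activation above the run cutoff, the mean activation of all test compounds plus 3 SD, cut at about 40% in these data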;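 further: peak over basal fluorescence ratio in a 140 s read after ATP addition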
CHO-K1 Ca ag = counter-screen for M1 agonists: effect in parental CHO-K1 cells. Fluo-8 calcium fluorescence; scaled to maximal ATP response, vehicle zero. activation, % at 3 µM. hit rate 0.48% among 360,000. AID 602248, 2012; in the data active means activation above about 15%;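 further: untransfected CHO-K1 host cells lacking M1 receptor as counterscreen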
OX1R antag-1 = OX1R (HCRTR1) antagonists, primary screen, fluorescence, CHO/OX1R cells, Fluo-8 calcium, orexin A; Fluo-8 calcium fluorescence; inhibition, % at 5 µM; hit rate 0.43% among 330,000;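 active means inhibition above its plate's threshold, mean inhibition of all tested compounds on the plate plus 3 SD, cut at about 37% in these data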;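 further: 0% = orexin A challenge wells and 100% = SB-334867-A antagonist wells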
Target sequence (O43613 whole entry, looked up): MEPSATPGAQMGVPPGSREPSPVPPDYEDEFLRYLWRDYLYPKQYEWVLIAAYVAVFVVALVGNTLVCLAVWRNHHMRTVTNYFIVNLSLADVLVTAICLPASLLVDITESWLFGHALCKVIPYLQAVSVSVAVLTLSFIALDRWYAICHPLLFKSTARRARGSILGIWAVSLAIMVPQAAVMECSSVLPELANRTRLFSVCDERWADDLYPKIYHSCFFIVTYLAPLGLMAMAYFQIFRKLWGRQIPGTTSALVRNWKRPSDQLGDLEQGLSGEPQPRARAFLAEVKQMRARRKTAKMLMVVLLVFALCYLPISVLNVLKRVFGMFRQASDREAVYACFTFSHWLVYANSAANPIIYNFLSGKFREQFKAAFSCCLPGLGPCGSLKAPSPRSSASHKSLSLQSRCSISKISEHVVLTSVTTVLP
CHO parental Ca = ATP-evoked calcium signal inhibitors, parental CHO, primary screen, counter-screen for OX1R antagonist project, cell-based, fluorescence, Fluo-8 calcium dye. parental CHO-K1, ATP-induced calcium, Fluo-8 fluorescence. inhibition, % at 5.6 µM. hit rate 0.63% among 330,000. AID 463079, 2010;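 active means inhibition above that plate's mean sample inhibition plus 3 SD, cut at about 26% in these data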;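 further: 0% = ATP-challenged DMSO wells and 100% = DMSO wells without ATP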
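Assay system – parental CHO cells · Reagent – ATP stimulus · Detection – intracellular calcium via Fluo-8 no-wash fluorescent dye · Evaluation – percent inhibition of ATP-evoked calcium rise, normalized to controls · Controls – ATP wells versus no-ATP DMSO wells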
OX1R antag-2 = antagonists of human orexin 1 receptor (OX1R). Orexin/Hypocretin receptor type 1 (Homo sapiens), O43613. OX1R-expressing cells, FRET antagonist read-out. inhibition, % at 6.6 µM. hit rate 1.8% among 330,000. AID 485270, 2010; in the data active means inhibition mostly above about 38%, no sharp cut-off; inactive means mostly below about 40%;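 further: 0% = agonist challenge alone and 100% = reference antagonist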
CHO-K1 Ca antag = counter-screen for M1 antagonists: effect in parental CHO-K1 cells. inhibition, % at 3 µM. ATP-induced calcium, Fluo-8 fluorescence. hit rate 0.6% among 360,000;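 active means inhibition above a per-plate cutoff, the plate's mean sample inhibition plus 3 SD, cut at about 24% in these data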;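 further: 0% = DMSO plus EC80 ATP and 100% = DMSO alone without ATP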
Numbers without * were called inactive. Compounds with a hit are over-represented: about 2.9% of the library has one in this group of screens.

How did Cc1ccc(NC(=O)c2ccc(OC(=O)c3ccco3)cc2)cc1 do in these assays?
CHO-K1 Ca PAM: 6; CHO-K1 Ca ag: 1; OX1R antag-1: -11; CHO parental Ca: -3; OX1R antag-2: 1; CHO-K1 Ca antag: -15

Results for COCCOC(=O)c1[nH]c2c(c1C)C(=O)CC(c1ccc(N(C)C)cc1)C2 (stereo not drawn) ?
CHO-K1 Ca PAM: 6; CHO-K1 Ca ag: 16*; OX1R antag-1: -10; CHO parental Ca: -7; OX1R antag-2: 13; CHO-K1 Ca antag: 6

How did COCCNc1nc(-c2cc(C(=O)Nc3ccccc3)on2)cc(C(C)C)n1 do in these assays?
OX1R antag-1: -26; CHO parental Ca: -23; OX1R antag-2: 9

What do the screens show for `CCN(CC)c1ccc(NC(=O)CSc2nc3ccccc3c(=O)n2-c2cc(S(=O)(=O)N(C)C)ccc2C)cc1`?
CHO-K1 Ca PAM: -14; CHO-K1 Ca ag: -1; OX1R antag-1: -10; CHO parental Ca: -11; OX1R antag-2: 30; CHO-K1 Ca antag: 24*

Results for CSc1ccccc1NC(=O)c1cc(-c2cccs2)on1 ?
CHO-K1 Ca PAM: 3; CHO-K1 Ca ag: 0; OX1R antag-1: -10; CHO parental Ca: -8; OX1R antag-2: 54*; CHO-K1 Ca antag: -5

How did CCn1nc([N+](=O)[O-])c(C(C#N)c2nc3cc(C(F)(F)F)ccc3s2)c(Cl)c1=O (stereo not drawn) do in these assays?
CHO-K1 Ca PAM: 14; CHO-K1 Ca ag: 0; OX1R antag-1: -2; CHO parental Ca: -10; OX1R antag-2: 62*; CHO-K1 Ca antag: 6

How did CCCC1(C(=O)OCC)NC(c2ccc(OC)cc2OC)C2C(=O)N(c3ccc4c(c3)OCCO4)C(=O)C21 (stereo not drawn) do in these assays?
CHO-K1 Ca PAM: -4; CHO-K1 Ca ag: 1; OX1R antag-1: -25; CHO parental Ca: -15; OX1R antag-2: 1; CHO-K1 Ca antag: 46*

Results for C=CCc1ccccc1OCCNCCCOC ?
CHO-K1 Ca PAM: -16; CHO-K1 Ca ag: 0; OX1R antag-1: -11; CHO parental Ca: -11; OX1R antag-2: 30; CHO-K1 Ca antag: 24*

Results for CCOC(=O)C1CCCN(Cc2cn[nH]c2-c2ccc(F)cc2F)C1 (stereo not drawn) ?
CHO-K1 Ca PAM: 8; CHO-K1 Ca ag: 18*; OX1R antag-1: -15; CHO parental Ca: -8; OX1R antag-2: 20; CHO-K1 Ca antag: 4

How did O=C1/C(=C\c2ccc(Br)o2)SC(=Nc2ccccc2)N1c1ccccc1 do in these assays?
CHO-K1 Ca PAM: 17; CHO-K1 Ca ag: 0; OX1R antag-1: -16; CHO parental Ca: -15; OX1R antag-2: 62*; CHO-K1 Ca antag: -19

How did O=C(CCCSc1nc2ccccc2[nH]1)NCc1ccccc1F do in these assays?
CHO-K1 Ca PAM: 18; CHO-K1 Ca ag: 17*; OX1R antag-1: -27; CHO parental Ca: -19; OX1R antag-2: 14; CHO-K1 Ca antag: 0

Results for CC(=O)N1CCc2ccc(NC(=O)c3c(-c4c(Cl)cccc4Cl)noc3C)cc21 ?
CHO-K1 Ca PAM: 8; CHO-K1 Ca ag: 5; OX1R antag-1: -18; CHO parental Ca: -15; OX1R antag-2: 10; CHO-K1 Ca antag: -1

What do the screens show for `CN1C2=CC=CC=CC2=[N+](C)C12C([N+](=O)[O-])=CC(=[N+]([O-])[O-])C=C2[N+](=O)[O-]` (stereo not drawn)?
CHO-K1 Ca PAM: 3; CHO-K1 Ca ag: 0; OX1R antag-1: -7; CHO parental Ca: -8; OX1R antag-2: 14; CHO-K1 Ca antag: 0

How did O=C(Nc1ccccc1)C1Cc2c(-c3ccco3)ccnc2O1 (stereo not drawn) do in these assays?
CHO-K1 Ca PAM: 12; CHO-K1 Ca ag: 1; CHO-K1 Ca antag: -23

Results for CCCNc1c(NC(=O)C2CCC(C)CC2)c(=O)oc2ccccc12 (stereo not drawn) ?
CHO-K1 Ca PAM: 3; CHO-K1 Ca ag: 1; OX1R antag-1: -2; CHO parental Ca: -13; OX1R antag-2: 12; CHO-K1 Ca antag: -17

How did COc1cccc(-c2ccc3nccn3c2)c1 do in these assays?
CHO-K1 Ca PAM: -14; CHO-K1 Ca ag: 0; CHO-K1 Ca antag: 28*

What do the screens show for `CCOC(=O)C(=O)N(C)c1c(CC)nc2c(OCc3cc(Cl)cc(Cl)c3)cccn12`?
CHO-K1 Ca PAM: -17; CHO-K1 Ca ag: 0; CHO-K1 Ca antag: 29*

Results for CCCCN(C(=O)CCC(=O)Nc1cc(C)on1)C(C(=O)NC1CCCC1)c1ccc(OCC)cc1 (stereo not drawn) ?
CHO-K1 Ca PAM: 22; CHO-K1 Ca ag: -1; OX1R antag-1: -43; CHO parental Ca: -16; OX1R antag-2: 15; CHO-K1 Ca antag: -24

What do the screens show for `CNC(=O)C(=O)NCC1OCCN1S(=O)(=O)c1ccc([N+](=O)[O-])cc1` (stereo not drawn)?
CHO-K1 Ca PAM: 8; CHO-K1 Ca ag: 0; OX1R antag-1: -25; CHO parental Ca: -6; OX1R antag-2: 72*; CHO-K1 Ca antag: -4

Results for COc1ccc(N(C)S(=O)(=O)c2cccc(C(=O)N3CCN(S(=O)(=O)c4ccc(C)cc4)CC3)c2)cc1 ?
CHO-K1 Ca PAM: -15; CHO-K1 Ca ag: 7; OX1R antag-1: -12; CHO parental Ca: -5; OX1R antag-2: 19; CHO-K1 Ca antag: 9

What do the screens show for `CCCCc1nc2cc(C(=O)N3CCCC(OCCC)C3)ccc2o1` (stereo not drawn)?
CHO-K1 Ca PAM: 35; CHO-K1 Ca ag: 4; OX1R antag-1: -29; CHO parental Ca: -18; OX1R antag-2: 11; CHO-K1 Ca antag: -14

How did Nc1ccc(-c2c3ccc(=O)cc-3oc3cc(O)ccc23)cc1C(=O)O do in these assays?
CHO-K1 Ca PAM: -28; CHO-K1 Ca ag: 133*; OX1R antag-1: 84*; CHO parental Ca: 70*; OX1R antag-2: 69*; CHO-K1 Ca antag: 27*

Results for COc1ccc(/C=C/c2cc[n+](C(=O)Cc3ccccc3)cc2)cc1 ?
CHO-K1 Ca PAM: 1; CHO-K1 Ca ag: 0; OX1R antag-1: -10; CHO parental Ca: -1; OX1R antag-2: 73*; CHO-K1 Ca antag: -8

How did CCN(c1ccccc1)S(=O)(=O)c1ccc(Cl)c(NC(=O)CN2CCCCCC2)c1 do in these assays?
CHO-K1 Ca PAM: -6; CHO-K1 Ca ag: 2; OX1R antag-1: 32; CHO parental Ca: 73*; OX1R antag-2: 87*; CHO-K1 Ca antag: -11

How did COc1ccc(S(=O)(=O)NCCC(=O)OCc2cc(=O)oc3cc(C)ccc23)cc1[N+](=O)[O-] do in these assays?
CHO-K1 Ca PAM: -13; CHO-K1 Ca ag: 11; CHO-K1 Ca antag: 34*
